T cruzi inh – T. cruzi replication inhibition. AID 1885. inhibition, % (concentration not given with the values). hit rate 1.4% among 300,000. T. cruzi beta-gal in NIH3T3, luminescence, 90 h;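 active = mean inhibition across valid replicates above about 55%, limit read from the data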;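 note: signal also drops with host cell toxicity which is not excluded here; 0% = plate median of DMSO wells and 100% = zero luminescence signal; higher percent means less beta-gal luminescence so fewer parasites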
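assay system = mouse NIH/3T3 fibroblasts infected with β-gal-expressing T. cruzi Tulahuen C4 | input = 5,000 NIH/3T3 host cells per well | buffer or medium = DMEM plus 2% FBS | timing = 3 h host attachment, then at least 90 h co-culture | measured by = GalScreen luminescence, 60 min | evaluation = luminescence reflecting intracellular parasite burden, expressed as percent inhibition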
Mot1-301 SUMO – inhibitors of SUMOylation pathway: yeast Mot1-301 growth rescue; S. cerevisiae Mot1-301 growth rescue, ATP luminescence, 38.5C; percent above DMSO median, 100 means doubled; growth rescue, % at 18.8 µM; hit rate 1% among 320,000;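 active = every valid replicate shows activation above 250% relative to neutral control wells; inactive = the rest, any valid replicate at or below 250%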;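 note: OY570 slx delta 5 strain wells were the positive control but not used for scaling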
WT yeast gro inh – growth inhibition of WT yeast, mitochondrial fusion screen | inhibition, % at 10 µM | mitochondrial fusion phenotypic screen, WT strain | hit rate 2.1% among 190,000; in the data active = inhibition above about 58%; tested in S. cerevisiae
Beta cell apopt – blocks beta cell apoptosis. AID 435005. hit rate 0.8% among 300,000. INS-1E cytokine-induced death, ATP luminescence, 48 h; percent of positive-control rescue, neutral wells zero. protection from apoptosis, % (concentration not given with the values);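 active = Every replicate reaches about 75%, or at least half do and their mean reaches it too, limit read from the data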;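 note: 0% = cytokine-treated negative control wells and 100% = positive control rescue; higher means more ATP so stronger rescue from cytokine killing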
CSC inhib – cancer stem cell inhibition; cancer stem cell-like cells viability, luminescence; inhibition, % at 7.5 µM; hit rate 1.1% among 300,000; in the data active = inhibition above about 75%; tested in HMLE shEcad cells
Efflux pump inh – inhibitors of Candida antifungal efflux pumps expressed in yeast; S. cerevisiae Candida pump triplex, Nile Red efflux; inhibition, % at 10 µM; hit rate 0.44% among 330,000;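 active = plate passing quality check with inhibition over a set limit, or well fluorescence over plate mean plus 4 SD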;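 note: Nile Red retained in pooled yeast measured as flow cytometry median fluorescence; 0% = buffer negative control and 100% = Enniatin B positive control; higher means more Nile Red kept so more efflux inhibition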
Yeast cmpd fluor – counter-screen for efflux pump inhibitors: compound fluorescence. shares compounds with Efflux pump inh. S. cerevisiae AD/pABC3, flow cytometry. fluorescence ratio to DMSO, % at 10 µM. hit rate 4% among 1,700. AID 588517;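 active = fluorescence ratio to DMSO above its plate's cutoff, the plate mean ratio plus 5 SD, cut at about 210% in these data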;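 note: unstained yeast with no Nile Red so the signal is compound autofluorescence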
CaMdr1 efflux inh – Candida Mdr1 efflux pump inhibition. shares compounds with Efflux pump inh. S. cerevisiae AD/CaMDR1, Nile Red efflux, flow cytometry. inhibition, % at 10 µM. hit rate 1% among 1,700; in the data active = inhibition above about 26%;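 note: 0% = DMSO vehicle and 100% = reference inhibitor; higher means more Nile Red retained so more efflux inhibition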
CaCdr2 efflux inh – blocks the Candida albicans Cdr2 efflux pump in yeast; S. cerevisiae AD/CaCDR2, Nile Red retention, flow cytometry; Nile Red retention ratio vs DMSO, % at 10 µM; hit rate 4% among 1,700; AID 588520; shares compounds with Efflux pump inh; in the data active = Nile Red retention ratio vs DMSO above about 190%;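 note: higher ratio means more blocking of Cdr2 efflux of the dye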
CaCdr1 efflux inh – inhibitors of Candida albicans Cdr1 efflux pump. shares compounds with Efflux pump inh. S. cerevisiae AD/CaCDR1, Nile Red efflux, flow cytometry. inhibition, % at 10 µM. hit rate 1% among 1,700. AID 588522;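 active = inhibition above the screen-wide mean plus twice its standard deviation, cut at about 32% in these data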
Starred values were filed as active, the others as inactive; nt = not tested or not shown; + = active, no number. Most compounds without a hit are left out; they make up all but 4.8% or so of the library.

SMILES | T cruzi inh | Mot1-301 SUMO | WT yeast gro inh | Beta cell apopt | CSC inhib | Efflux pump inh | Yeast cmpd fluor | CaMdr1 efflux inh | CaCdr2 efflux inh | CaCdr1 efflux inh
Cc1ccc(CN=c2c([N+](=O)[O-])nn(-c3cccc(C)c3)n2O)cc1 | 31 | -16 | 24 | -8 | 2 | 0 | nt | nt | nt | nt
Cn1c(SCC(=O)Nc2ccc3nc(SCC(=O)NC4CC4)sc3c2)nnc1-c1ccccc1 | 5 | 147 | -9 | 0 | 23 | 1.1* | 100 | 0 | 123 | 0
Cc1c(/C=N/NC(=O)c2cc(Br)ccc2O)c(=O)n(C)c(=O)n1C | 2 | 189 | nt | -5 | -19 | 0.5* | 105 | 1 | 102 | 0
Cc1ccc(-n2c(SCC(=O)Nc3ccc(N4CCOCC4)cc3)nc3ccccc3c2=O)cc1 | 14 | -7 | 3 | -4 | -16 | 9.6* | 104 | 0 | 123 | 0
Cc1ccc(S(=O)(=O)N2CCc3ccccc3C2CC(=O)O)cc1 (stereo not given) | -12 | 11 | nt | 4 | 21 | 0 | nt | nt | nt | nt
CC(=O)NN1C(=O)/C(=C\c2ccc(O)cc2)SC1=S | 14 | 38 | -2 | 7 | -9 | 0 | nt | nt | nt | nt
Cn1c(SCc2cccc(Br)c2)nnc1-c1ccncc1 | -9 | -10 | nt | -2 | -8 | 0 | nt | nt | nt | nt
Nc1nc(Nc2ccccc2)nc(NCc2ccco2)c1[N+](=O)[O-] | 9 | 9 | 35 | -8 | 28 | 0 | nt | nt | nt | nt
O=c1[nH]c(C2CCN(S(=O)(=O)c3ccccc3C(F)(F)F)CC2)nc2c1nnn2Cc1ccccc1 | 21 | -19 | nt | nt | 1 | 3.1* | 109 | 0 | 104 | 0
COc1ccc2c(/C=C/c3cc[n+](C)cc3)c[nH]c2c1 | 54 | 6 | nt | 59 | 0 | 9.1* | + | 23 | 256* | 13
COc1ccc(N2CCN(CC(O)COc3ccccc3[N+](=O)[O-])CC2)cc1 (stereo not given) | 19 | 6 | -3 | -8 | 3 | 0 | nt | nt | nt | nt
C/C(=N\NC(=O)CCCNc1ccccc1)c1ccncc1 | -1 | 429 | -3 | -6 | nt | 1.1* | 97 | 0 | 106 | 0
CCC(=O)N(C)CCc1cc2c(c(OC)c1/C=N/NC(=O)[C@H]1C[C@@H]1c1ccccc1)OCO2 | 13 | -5 | nt | 4 | -4 | 3.5* | 87 | 0 | 102 | 0
COc1ccc(OC)c(/C=N/NC(=O)c2[nH]ncc2Br)c1 | -14 | -3 | nt | 0 | 6 | 0 | nt | nt | nt | nt
NC1=NC[C@H](Cc2ccc(O)cc2)N1CC1CCCCC1 | -16 | 6 | nt | 3 | 8 | 0 | 101 | 0 | 96 | 0
CC(=O)Nc1cccc(NC(=O)c2cc(-c3cccnc3)nc3ccc(Cl)cc23)c1 | 26 | 224 | -4 | 24 | 13 | 1.4* | 91 | 0 | 112 | 0
O=C(CCC(=O)N1CCN(c2ccc(O)cc2)CC1)c1cccs1 | 30 | 32 | nt | 7 | 22 | 0 | nt | nt | nt | nt
COc1cccc2[nH]c3c(N4CCCC(C)C4)ncnc3c12 (stereo not given) | 29 | -9 | 16 | 27 | -2 | 0 | nt | nt | nt | nt
CN1CCN(Cc2cc(Cl)c3cccnc3c2OC(=O)c2cccs2)CC1 | 5 | 7 | -7 | 50 | 17 | 11* | 97 | 0 | 98 | 0
CCOc1ccc(C(=O)Nc2cccc(-c3cc4ccccc4oc3=O)c2)cc1[N+](=O)[O-] | 16 | 11 | 20 | 2 | 0 | 1.0* | 107 | 0 | 101 | 0
O=C(NC1CC1)c1ccc(CSCc2ccccc2Cl)o1 | -9 | -10 | nt | -2 | -11 | 0 | nt | nt | nt | nt
COc1ccc(-n2c(Cc3cccn3C)nnc2SCC(=O)Nc2ccccc2F)cc1 | 0 | -3 | -6 | -6 | -10 | 0 | 85 | 0 | 91 | 0
Cc1cccc(C(C)C)c1NC(=O)c1ccc(CN(c2ccccc2)S(=O)(=O)c2ccccc2)cc1 | 1 | -3 | 1 | 10 | 9 | 0 | nt | nt | nt | nt
COc1ccccc1C1c2[nH]c3ccccc3c2CCN1Cc1cnc(C)s1 (stereo not given) | 12 | nt | 10 | nt | nt | nt | nt | nt | nt | nt
CCc1c(C)nc2cc(-c3cc(OC)cc(OC)c3)nn2c1N1CCN(CCN2CCOCC2)CC1 | 12 | 17 | 7 | 4 | 2 | 1.6* | 82 | 0 | 89 | 0
SMILES | T cruzi inh | Mot1-301 SUMO | WT yeast gro inh | Beta cell apopt | CSC inhib | Efflux pump inh | Yeast cmpd fluor | CaMdr1 efflux inh | CaCdr2 efflux inh | CaCdr1 efflux inh
CCC(Cc1ccccc1)NC(=O)c1ccc2nc(N3CCOCC3)sc2c1 (stereo not given) | -6 | 21 | nt | 0 | -4 | 2.1* | 108 | 0 | 104 | 0
CC(OC(=O)c1ccc2c(c1)OCCO2)C(=O)c1ccccc1 (stereo not given) | -2 | 297 | nt | -6 | -3 | 0 | nt | nt | nt | nt
O=C1c2cccc3c([N+](=O)[O-])ccc(c23)C(=O)N1O | 2 | -33 | nt | 43 | 29 | 4.1* | 138 | 1 | 262* | 1
CN(C)c1ccc(/C=C/C(=O)c2c(O)c3ccccc3oc2=O)cc1 | -13 | 6 | nt | 4 | -5 | 1.4* | 182 | 2 | 223* | 1
Cc1sc(NC(=S)NC(=O)c2cccs2)nc1-c1ccc(C(C)C)cc1 | -15 | 26 | -12 | 0 | -2 | 0.9* | 103 | 0 | 94 | 0
O=C(c1cc2c(s1)CCCC2)N1CCN(S(=O)(=O)c2ccccc2C(F)(F)F)CC1 | 40 | 182 | 46 | -4 | -3 | 6.7* | 108 | 0 | 106 | 0
Cc1ccc(N=C2NC(=O)/C(=C\c3cccs3)S2)cc1C | -6 | -4 | 35 | -3 | 50 | 6.8* | 101 | 0 | 134 | 0
Cc1c(C(=O)N(CC(C)C)c2c(N)n(Cc3ccccc3)c(=O)[nH]c2=O)sc2nc3n(c(=O)c12)CCC3 | 3 | 9 | nt | nt | -8 | 0 | nt | nt | nt | nt
N#CC(C(=O)NCc1ccccc1)c1nc2ccccc2nc1N1CCCC1 (stereo not given) | 0 | 9 | -2 | 4 | 20 | 0.9* | 102 | 0 | 104 | 0
Cc1cc(C)cc(NC(=O)N(CCC#N)Cc2cccs2)c1 | -1 | -5 | nt | nt | -6 | 0 | nt | nt | nt | nt
CC1=NN(c2nc3ccccc3[nH]2)C(=O)/C1=C/N(C)C | nt | -59 | 85* | 113* | 91* | 2.4* | 112 | 0 | 104 | 0
COc1ccc(/C=N/NC(=O)c2ccc(Br)cc2)c(OC)c1 | -8 | 4 | 0 | -2 | -8 | 0 | nt | nt | nt | nt

Screening results (PubChem BioAssay)
